Here are results for 29 compounds from ChEMBL document CHEMBL2321826, “Synthesis and antibacterial evaluation of rhodanine-based 5-aryloxy pyrazoles against selected methicillin resistant and quinolone-resistant Staphylococcus aureus (MRSA and QRSA)” (Eur J Med Chem, 2013).

Common to all, as to assay type: functional
For assay [1], the system named is Staphylococcus aureus. The assay is described as follows: Antibacterial activity against quinolone-resistant Staphylococcus aureus CCARM 3519 assessed as bacterial growth inhibition measured during 24 hrs incubation at 37 degC by two-fold serial dilution technique. Particulars: CCARM 3519, 24 h. The procedure, abridged: (§1)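 Clinical isolates grown to mid-log phase in Mueller-Hinton broth, diluted 1000-fold, inoculated at 10⁵ CFU/mL in MHB in 96-well microtiter plates. Two-fold serial dilutions gave final concentrations of […]. Oxacillin and norfloxacin were the positive controls. Growth was read as absorbance at 650 nm. MIC is the lowest concentration giving complete growth inhibition.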

Assay [2] deals with Staphylococcus aureus. The assay is described as follows: Antibacterial activity against quinolone-resistant Staphylococcus aureus CCARM 3505 assessed as bacterial growth inhibition measured during 24 hrs incubation at 37 degC by two-fold serial dilution technique. As to conditions: CCARM 3505, 24 h. An outline of the steps:
as §1

The test system of assay [3] is Staphylococcus aureus. The assay is described as follows: Antibacterial activity against methicillin-resistant Staphylococcus aureus CCARM 3506 assessed as bacterial growth inhibition measured during 24 hrs incubation at 37 degC by two-fold serial dilution technique. As to conditions: CCARM 3506, 24 h. The procedure, abridged: as §1
Assay [4] has as its system Staphylococcus aureus. The assay is described as follows: Antibacterial activity against methicillin-resistant Staphylococcus aureus CCARM 3167 assessed as bacterial growth inhibition measured during 24 hrs incubation at 37 degC by two-fold serial dilution technique. As to conditions: CCARM 3167, 24 h. An outline of the steps: as §1

Usually MIC stands for the least concentration at which growth counts as inhibited.

≈ marks a conversion by molar mass, not a printed value. Some results are limits rather than exact numbers.

Consider `CCC(C)[C@@H](C(=O)O)N1C(=O)/C(=C/c2c(C)nn(-c3ccccc3)c2Cl)SC1=S` (stereo partly specified), for which the MIC with Staphylococcus aureus [1] is 32 µg/mL (≈ 71.1 µM); with Staphylococcus aureus [2], 16 µg/mL (≈ 35.6 µM); in the assay with Staphylococcus aureus [3], 32 µg/mL (≈ 71.1 µM); in the assay with Staphylococcus aureus [4], 16 µg/mL (≈ 35.6 µM).

For `Cc1nn(-c2ccccc2)c(Cl)c1/C=C1\SC(=S)N([C@@H](CC(C)C)C(=O)O)C1=O`, the MIC is 32 µg/mL (≈ 71.1 µM) in the assay on Staphylococcus aureus [1], 32 µg/mL (≈ 71.1 µM) with Staphylococcus aureus [2], 32 µg/mL (≈ 71.1 µM) in the assay with Staphylococcus aureus [3] and 16 µg/mL (≈ 35.6 µM) in the assay on Staphylococcus aureus [4].

For the compound `CCC(C)[C@@H](C(=O)O)N1C(=O)/C(=C/c2c(C)nn(-c3ccccc3)c2Oc2ccccc2Cl)SC1=S` (stereo partly specified), the MIC in the assay with Staphylococcus aureus [1] was found to be 4 µg/mL (≈ 7.38 µM); with Staphylococcus aureus [2], 4 µg/mL (≈ 7.38 µM); with Staphylococcus aureus [3], 4 µg/mL (≈ 7.38 µM); in the assay on Staphylococcus aureus [4], 2 µg/mL (≈ 3.69 µM).

As to `CCC(C)[C@@H](C(=O)O)N1C(=O)/C(=C/c2c(C)nn(-c3ccccc3)c2Oc2cccc(Cl)c2)SC1=S` (stereo partly specified), the MIC in the assay with Staphylococcus aureus [1] is 8 µg/mL (≈ 14.8 µM); in the assay on Staphylococcus aureus [2], 8 µg/mL (≈ 14.8 µM); in the assay on Staphylococcus aureus [3], 8 µg/mL (≈ 14.8 µM); in the assay on Staphylococcus aureus [4], 4 µg/mL (≈ 7.38 µM).

Regarding `CCC(C)[C@@H](C(=O)O)N1C(=O)/C(=C/c2c(C)nn(-c3ccccc3)c2Oc2ccc(Cl)cc2)SC1=S` (stereo partly specified), the MIC in the assay on Staphylococcus aureus [1] was found to be 4 µg/mL (≈ 7.38 µM); in the assay on Staphylococcus aureus [2], 4 µg/mL (≈ 7.38 µM); with Staphylococcus aureus [3], 4 µg/mL (≈ 7.38 µM); in the assay on Staphylococcus aureus [4] it was 2 µg/mL (≈ 3.69 µM).

On to `CCC(C)[C@@H](C(=O)O)N1C(=O)/C(=C/c2c(C)nn(-c3ccccc3)c2Oc2ccc(F)cc2)SC1=S` (stereo partly specified), for which the MIC with Staphylococcus aureus [1] was 8 µg/mL (≈ 15.2 µM); in the assay on Staphylococcus aureus [2], 8 µg/mL (≈ 15.2 µM); in the assay with Staphylococcus aureus [3], 4 µg/mL (≈ 7.61 µM); in the assay on Staphylococcus aureus [4] it was 2 µg/mL (≈ 3.8 µM).

Regarding `CCC(C)[C@@H](C(=O)O)N1C(=O)/C(=C/c2c(C)nn(-c3ccccc3)c2Oc2ccc(Br)cc2)SC1=S` (stereo partly specified), the MIC in the assay with Staphylococcus aureus [1], with Staphylococcus aureus [2], with Staphylococcus aureus [3] and in the assay with Staphylococcus aureus [4] was 2 µg/mL (≈ 3.41 µM) throughout.

Turning to `CCC(C)[C@@H](C(=O)O)N1C(=O)/C(=C/c2c(C)nn(-c3ccccc3)c2Oc2ccc3ccccc3c2)SC1=S` (stereo partly specified), the MIC in the assay on Staphylococcus aureus [1], in the assay with Staphylococcus aureus [2], in the assay with Staphylococcus aureus [3] and in the assay on Staphylococcus aureus [4] was 2 µg/mL (≈ 3.59 µM) in each case.

On to `CCC(C)[C@@H](C(=O)O)N1C(=O)/C(=C/c2c(C)nn(-c3ccccc3)c2Oc2ccccc2)SC1=S` (stereo partly specified), for which the MIC in the assay on Staphylococcus aureus [1] turned out to be 4 µg/mL (≈ 7.88 µM); in the assay on Staphylococcus aureus [2], 8 µg/mL (≈ 15.8 µM); with Staphylococcus aureus [3], 4 µg/mL (≈ 7.88 µM); in the assay on Staphylococcus aureus [4], 4 µg/mL (≈ 7.88 µM).

Regarding `CCC(C)[C@@H](C(=O)O)N1C(=O)/C(=C/c2c(C)nn(-c3ccccc3)c2Oc2ccccc2C)SC1=S` (stereo partly specified), the MIC was 4 µg/mL (≈ 7.67 µM) in the assay on Staphylococcus aureus [1], 4 µg/mL (≈ 7.67 µM) in the assay with Staphylococcus aureus [2], 4 µg/mL (≈ 7.67 µM) with Staphylococcus aureus [3] and 2 µg/mL (≈ 3.83 µM) in the assay with Staphylococcus aureus [4].

As for `CCC(C)[C@@H](C(=O)O)N1C(=O)/C(=C/c2c(C)nn(-c3ccccc3)c2Oc2cccc(C)c2)SC1=S` (stereo partly specified), the MIC was 2 µg/mL (≈ 3.83 µM) with Staphylococcus aureus [1], 4 µg/mL (≈ 7.67 µM) with Staphylococcus aureus [2], 4 µg/mL (≈ 7.67 µM) in the assay on Staphylococcus aureus [3] and 2 µg/mL (≈ 3.83 µM) in the assay on Staphylococcus aureus [4].

For the compound `CCC(C)[C@@H](C(=O)O)N1C(=O)/C(=C/c2c(C)nn(-c3ccccc3)c2Oc2ccc(C)cc2)SC1=S` (stereo partly specified), the MIC was determined as 4 µg/mL (≈ 7.67 µM) with Staphylococcus aureus [1], 4 µg/mL (≈ 7.67 µM) in the assay with Staphylococcus aureus [2], 4 µg/mL (≈ 7.67 µM) with Staphylococcus aureus [3] and 2 µg/mL (≈ 3.83 µM) in the assay on Staphylococcus aureus [4].

Take `CCC(C)[C@@H](C(=O)O)N1C(=O)/C(=C/c2c(C)nn(-c3ccccc3)c2Oc2ccc(C)cc2C)SC1=S` (stereo partly specified): the MIC with Staphylococcus aureus [1], in the assay on Staphylococcus aureus [2], in the assay on Staphylococcus aureus [3] and in the assay with Staphylococcus aureus [4] was 2 µg/mL (≈ 3.73 µM) each time.

`CCC(C)[C@@H](C(=O)O)N1C(=O)/C(=C/c2c(C)nn(-c3ccccc3)c2Oc2cccc(C(F)(F)F)c2)SC1=S` (stereo partly specified): the MIC amounted to 8 µg/mL (≈ 13.9 µM) in the assay with Staphylococcus aureus [1], 8 µg/mL (≈ 13.9 µM) with Staphylococcus aureus [2], 8 µg/mL (≈ 13.9 µM) in the assay on Staphylococcus aureus [3] and 4 µg/mL (≈ 6.95 µM) in the assay with Staphylococcus aureus [4].

For the compound `CCC(C)[C@@H](C(=O)O)N1C(=O)/C(=C/c2c(C)nn(-c3ccccc3)c2Oc2ccc(OC)cc2)SC1=S` (stereo partly specified), the MIC with Staphylococcus aureus [1], with Staphylococcus aureus [2], in the assay with Staphylococcus aureus [3] and in the assay on Staphylococcus aureus [4] was 4 µg/mL (≈ 7.44 µM) in each case.

As for `CCC(C)[C@@H](C(=O)O)N1C(=O)/C(=C/c2c(C)nn(-c3ccccc3)c2Oc2ccccc2OC)SC1=S` (stereo partly specified), the MIC in the assay with Staphylococcus aureus [1], with Staphylococcus aureus [2], with Staphylococcus aureus [3] and in the assay on Staphylococcus aureus [4] was 16 µg/mL (≈ 29.8 µM) each time.

As for `Cc1nn(-c2ccccc2)c(Oc2ccc(Cl)cc2Cl)c1/C=C1\SC(=S)N([C@@H](CC(C)C)C(=O)O)C1=O`, the minimal inhibitory concentration (MIC) in the assay with Staphylococcus aureus [1], with Staphylococcus aureus [2], in the assay with Staphylococcus aureus [3] and with Staphylococcus aureus [4] was 4 µg/mL (≈ 6.94 µM) each time.

Regarding `Cc1ccc(Oc2c(/C=C3\SC(=S)N([C@@H](CC(C)C)C(=O)O)C3=O)c(C)nn2-c2ccccc2)c(C)c1`, the MIC in the assay with Staphylococcus aureus [1], with Staphylococcus aureus [2], in the assay on Staphylococcus aureus [3] and with Staphylococcus aureus [4] was 4 µg/mL (≈ 7.47 µM) throughout.

As for `Cc1nn(-c2ccccc2)c(Cl)c1/C=C1\SC(=S)N(CC(=O)O)C1=O`, the MIC in the assay on Staphylococcus aureus [1], in the assay on Staphylococcus aureus [2], in the assay on Staphylococcus aureus [3] and with Staphylococcus aureus [4] was over 64 µg/mL in each case.

Turning to `Cc1nn(-c2ccccc2)c(Cl)c1/C=C1\SC(=S)N([C@H](C(=O)O)C(C)C)C1=O`, the MIC in the assay on Staphylococcus aureus [1] is 32 µg/mL (≈ 73.4 µM); in the assay on Staphylococcus aureus [2], 32 µg/mL (≈ 73.4 µM); in the assay on Staphylococcus aureus [3], 32 µg/mL (≈ 73.4 µM); in the assay on Staphylococcus aureus [4] it was 16 µg/mL (≈ 36.7 µM).

As for `Cc1nn(-c2ccccc2)c(Oc2ccccc2)c1/C=C1\SC(=S)N([C@H](C(=O)O)C(C)C)C1=O`, the MIC in the assay with Staphylococcus aureus [1], in the assay with Staphylococcus aureus [2], in the assay on Staphylococcus aureus [3] and in the assay on Staphylococcus aureus [4] was 16 µg/mL (≈ 32.4 µM) throughout.

`Cc1ccccc1Oc1c(/C=C2\SC(=S)N([C@H](C(=O)O)C(C)C)C2=O)c(C)nn1-c1ccccc1`: the MIC in the assay with Staphylococcus aureus [1] stood at 8 µg/mL (≈ 15.8 µM); in the assay with Staphylococcus aureus [2], 8 µg/mL (≈ 15.8 µM); with Staphylococcus aureus [3] it was 8 µg/mL (≈ 15.8 µM); in the assay on Staphylococcus aureus [4] it was 4 µg/mL (≈ 7.88 µM).

Regarding `Cc1cccc(Oc2c(/C=C3\SC(=S)N([C@H](C(=O)O)C(C)C)C3=O)c(C)nn2-c2ccccc2)c1`, the minimal inhibitory concentration (MIC) came to 4 µg/mL (≈ 7.88 µM) in the assay on Staphylococcus aureus [1], 4 µg/mL (≈ 7.88 µM) in the assay with Staphylococcus aureus [2], 8 µg/mL (≈ 15.8 µM) in the assay with Staphylococcus aureus [3] and 4 µg/mL (≈ 7.88 µM) in the assay with Staphylococcus aureus [4].

As for `Cc1ccc(Oc2c(/C=C3\SC(=S)N([C@H](C(=O)O)C(C)C)C3=O)c(C)nn2-c2ccccc2)cc1`, the MIC with Staphylococcus aureus [1], in the assay with Staphylococcus aureus [2], in the assay on Staphylococcus aureus [3] and in the assay on Staphylococcus aureus [4] was 4 µg/mL (≈ 7.88 µM) in each case.

`Cc1ccc(Oc2c(/C=C3\SC(=S)N([C@H](C(=O)O)C(C)C)C3=O)c(C)nn2-c2ccccc2)c(C)c1`: the MIC is 2 µg/mL (≈ 3.83 µM) with Staphylococcus aureus [1], 4 µg/mL (≈ 7.67 µM) with Staphylococcus aureus [2], 4 µg/mL (≈ 7.67 µM) in the assay with Staphylococcus aureus [3] and 2 µg/mL (≈ 3.83 µM) with Staphylococcus aureus [4].

As for `Cc1nn(-c2ccccc2)c(Oc2cccc(C(F)(F)F)c2)c1/C=C1\SC(=S)N([C@H](C(=O)O)C(C)C)C1=O`, the MIC stood at 8 µg/mL (≈ 14.2 µM) with Staphylococcus aureus [1], 8 µg/mL (≈ 14.2 µM) in the assay with Staphylococcus aureus [2], 8 µg/mL (≈ 14.2 µM) with Staphylococcus aureus [3] and 4 µg/mL (≈ 7.12 µM) with Staphylococcus aureus [4].

Regarding `COc1ccc(Oc2c(/C=C3\SC(=S)N([C@H](C(=O)O)C(C)C)C3=O)c(C)nn2-c2ccccc2)cc1`, the MIC in the assay on Staphylococcus aureus [1], in the assay with Staphylococcus aureus [2], in the assay with Staphylococcus aureus [3] and in the assay with Staphylococcus aureus [4] was 8 µg/mL (≈ 15.3 µM) throughout.

On to `COc1ccccc1Oc1c(/C=C2\SC(=S)N([C@H](C(=O)O)C(C)C)C2=O)c(C)nn1-c1ccccc1`, for which the MIC in the assay on Staphylococcus aureus [1], in the assay with Staphylococcus aureus [2], with Staphylococcus aureus [3] and with Staphylococcus aureus [4] was 16 µg/mL (≈ 30.6 µM) in each case.

As for `CCC(C)[C@@H](C(=O)O)N1C(=O)/C(=C/c2c(C)nn(-c3ccccc3)c2Oc2c(Cl)cccc2Cl)SC1=S` (stereo partly specified), the MIC with Staphylococcus aureus [1] was 16 µg/mL (≈ 27.8 µM); with Staphylococcus aureus [2], 16 µg/mL (≈ 27.8 µM); with Staphylococcus aureus [3] it was 16 µg/mL (≈ 27.8 µM); in the assay with Staphylococcus aureus [4], 8 µg/mL (≈ 13.9 µM).
